Measurements: ChEMBL document CHEMBL1123548 (J Med Chem, 1986)

Tests used:
Adenosine receptor A2a = Adenosine receptor A2a (Cavia porcellus, UniProt P46616); assay: Compound was evaluated for its ability to antagonise cyclic [3H]AMP accumulation in [3H]adenine-labeled guinea pig cerebral cortical slices.; assay type: functional
Adenosine receptor A1 = target: T1, Adenosine receptor A1 (Rattus norvegicus, UniProt P25099); assay: Ability to inhibit binding of 1 nM [3H]cyclohexyladenosine to adenosine A1 receptor in rat cerebral cortical membranes; assay type: cell membranes, Membrane
T1 sequence (P25099 whole entry): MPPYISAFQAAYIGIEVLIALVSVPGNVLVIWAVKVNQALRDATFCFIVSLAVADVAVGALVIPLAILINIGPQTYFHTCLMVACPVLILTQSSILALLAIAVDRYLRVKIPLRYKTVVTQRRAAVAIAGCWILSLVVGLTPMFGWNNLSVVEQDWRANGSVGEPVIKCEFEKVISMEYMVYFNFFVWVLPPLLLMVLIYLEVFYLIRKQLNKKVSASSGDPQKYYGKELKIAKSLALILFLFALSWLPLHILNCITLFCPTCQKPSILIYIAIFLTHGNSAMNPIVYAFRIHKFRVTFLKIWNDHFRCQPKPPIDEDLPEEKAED
Outline: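 Displacement of 1 nM N6-[3H]cyclohexyladenosine from A1 sites in rat cerebral cortical membranes by a range of xanthine concentrations. Each point was run in triplicate in at least two separate experiments. IC50 was determined and converted to Ki. Values are mean ± SEM of two to five determinations.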

Cavia porcellus = species on record: Cavia porcellus; assay: Selectivity was expressed as the ratio is Ki of adenosine A1 receptor to that of adenosine A2 receptor
[1] = target: Adenosine receptor A1 (Rattus norvegicus) (UniProt P25099); assay: Inactive Selectivity was expressed as the ratio is Ki of A1-[…]

Chain of Adenosine receptor A2a (P46616 whole entry): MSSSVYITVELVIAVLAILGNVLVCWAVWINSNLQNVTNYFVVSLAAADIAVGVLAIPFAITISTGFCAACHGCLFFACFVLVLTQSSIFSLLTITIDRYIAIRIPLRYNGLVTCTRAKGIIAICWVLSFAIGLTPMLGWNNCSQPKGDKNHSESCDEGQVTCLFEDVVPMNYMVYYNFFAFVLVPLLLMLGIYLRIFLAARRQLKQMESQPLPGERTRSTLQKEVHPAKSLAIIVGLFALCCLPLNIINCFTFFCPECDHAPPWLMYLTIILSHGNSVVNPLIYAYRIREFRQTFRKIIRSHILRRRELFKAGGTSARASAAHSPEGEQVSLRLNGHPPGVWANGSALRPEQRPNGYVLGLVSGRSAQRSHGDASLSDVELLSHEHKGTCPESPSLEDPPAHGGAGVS

Structure (SMILES)	Ki (Adenosine receptor A2a)	Ki (Adenosine receptor A1)	Selectivity ratio (Cavia porcellus)	Selectivity ratio [1]
CCn1c(=O)c2nc[nH]c2n(CC)c1=O	3 µM	3.3 µM	1.1	
CC(C)Cn1c(=O)c2nc[nH]c2n(CC(C)C)c1=O		0.5 µM	0.3	
Cn1c(=O)n(CCO)c(=O)c2[nH]cnc21	50 µM	85 µM	1.7	
Cn1c(=O)c2c(ncn2CCCl)n(C)c1=O [7-CHLOROETHYLTHEOPHYLLINE]	4.5 µM	8 µM	1.8	
C=CCn1c(=O)c2nc[nH]c2n(CC=C)c1=O		10 µM	2	
CC(C)Cn1c(=O)n(C)c(=O)c2nc[nH]c21			0.9	
Cn1c(=O)c2nc[nH]c2n(CCO)c1=O	80 µM	60 µM	0.8	
CC(C)n1c(=O)n(C)c(=O)c2[nH]cnc21	6 µM	12 µM	2	
C#CCn1cnc2c1c(=O)n(CCC)c(=O)n2CCC	0.4 µM	0.6 µM	1.5	
CC(C)Cn1c(=O)n(C)c(=O)c2c1ncn2Cc1ccccc1	11 µM	9 µM	0.8	
CC(=O)OCCn1cnc2c1c(=O)n(C)c(=O)n2C	68 µM	40 µM	0.6	
CCCn1c(=O)c2nc[nH]c2n(CCC)c1=O			0.3	
O=c1c2[nH]cnc2n(Cc2ccccc2)c(=O)n1Cc1ccccc1	14 µM	2 µM	0.14	
Cn1c(=O)c2c(ncn2Cc2ccccc2)n(C)c1=O	14 µM	6 µM	0.4	
CCCn1c(=O)c2c(ncn2Cc2ccccc2)n(CCC)c1=O	1.5 µM	1 µM	0.7	
CCn1c(=O)c2nc[nH]c2n(C)c1=O	5 µM	15 µM	3	
C=CCn1cnc2c1c(=O)n(CCC)c(=O)n2CCC	0.7 µM	1.9 µM	2.7	
C=CCn1c(=O)c2c(ncn2C)n(CC=C)c1=O	4 µM	18 µM	4.5	

Further lines, results first:

Ki (Adenosine receptor A2a)	Ki (Adenosine receptor A1)	Selectivity ratio (Cavia porcellus)	Selectivity ratio [1]	Structure (SMILES)
135 µM	105 µM	0.8		Cn1c(=O)c2c(ncn2CCO)n(C)c1=O [ETOFYLLINE]
6 µM		7.5		C#CCn1c(=O)c2c(ncn2C)n(C)c1=O
1.4 µM	2.6 µM	1.9		CCCn1c(=O)c2c(ncn2CCC)n(CCC)c1=O
6.5 µM	47 µM	7.2		C=CCn1c(=O)c2c(ncn2C)n(C)c1=O
1.2 µM	7 µM	5.8		CCCn1c(=O)c2c(ncn2C)n(CCC)c1=O
2.8 µM	3.1 µM	1.1		C#CCn1cnc2c1c(=O)n(C)c(=O)n2CC(C)C
10 µM	33 µM	3.3		C=CCn1cnc2c1c(=O)n(C)c(=O)n2C
7 µM	19 µM	2.7		CC(C)Cn1c(=O)n(C)c(=O)c2c1ncn2C
9 µM	24 µM	2.7		CCCn1c(=O)n(C)c(=O)c2c1ncn2C
8.5 µM	13 µM	1.5		C=CCn1cnc2c1c(=O)n(C)c(=O)n2CC(C)C
4.1 µM	12 µM	2.9		C#CCn1cnc2c1c(=O)n(C)c(=O)n2C
5 µM	38 µM	9.5		CCCn1c(=O)c2c(ncn2C)n(C)c1=O
11 µM	13 µM	1.2		CCCn1cnc2c1c(=O)n(C)c(=O)n2CC(C)C
11 µM	21 µM		1.9	CCCn1cnc2c1c(=O)n(C)c(=O)n2C
